These results are taken from ChEMBL document CHEMBL4414663, “Pyrazole-4-Carboxamide (YW2065): A Therapeutic Candidate for Colorectal Cancer via Dual Activities of Wnt/β-Catenin Signaling Inhibition and AMP-Activated Protein Kinase (AMPK) Activation” (J Med Chem, 2019).

One assay concerns SW-620. Briefly: Induction of apoptosis in human SW620 cells assessed as necrotic cells level at 10 uM incubated for 48 hrs by AAD-7 and FITC-annexin-V staining based flow cytometry (reference value: 0.027%). It counts as functional.
Assay [1] deals with Glycogen synthase kinase-3 alpha (Homo sapiens) (UniProt P49840). The assay can be described thus: Inhibition of GSK3A (unknown origin) at 1000 nM relative to control. The procedure, abridged: (§1)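 Single-concentration screen at 1000 nM against a 273-kinase panel, reported as percent inhibition.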
Glycogen synthase kinase-3 alpha (Homo sapiens), sequence (P49840 2-483 limits assumed): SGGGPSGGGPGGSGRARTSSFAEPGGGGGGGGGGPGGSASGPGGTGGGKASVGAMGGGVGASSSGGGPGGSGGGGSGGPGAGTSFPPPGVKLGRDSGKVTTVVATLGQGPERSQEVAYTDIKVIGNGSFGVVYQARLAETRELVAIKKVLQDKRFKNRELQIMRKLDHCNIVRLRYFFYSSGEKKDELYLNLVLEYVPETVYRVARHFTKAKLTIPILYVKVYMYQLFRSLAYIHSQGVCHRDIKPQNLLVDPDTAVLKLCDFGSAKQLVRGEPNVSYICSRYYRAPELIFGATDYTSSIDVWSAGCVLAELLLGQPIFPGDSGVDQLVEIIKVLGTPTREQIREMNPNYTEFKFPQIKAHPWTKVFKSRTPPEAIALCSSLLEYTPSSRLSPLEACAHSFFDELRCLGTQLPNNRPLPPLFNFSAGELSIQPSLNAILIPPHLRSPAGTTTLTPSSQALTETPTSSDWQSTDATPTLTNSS
The target of assay [2] is MAP kinase-activated protein kinase 3 (Homo sapiens) (UniProt Q16644). The assay can be described thus: Inhibition of MAPKAPK3 (unknown origin) at 1000 nM relative to control. The procedure, abridged: as §1
MAP kinase-activated protein kinase 3 (Homo sapiens), sequence (Q16644 whole entry, looked up): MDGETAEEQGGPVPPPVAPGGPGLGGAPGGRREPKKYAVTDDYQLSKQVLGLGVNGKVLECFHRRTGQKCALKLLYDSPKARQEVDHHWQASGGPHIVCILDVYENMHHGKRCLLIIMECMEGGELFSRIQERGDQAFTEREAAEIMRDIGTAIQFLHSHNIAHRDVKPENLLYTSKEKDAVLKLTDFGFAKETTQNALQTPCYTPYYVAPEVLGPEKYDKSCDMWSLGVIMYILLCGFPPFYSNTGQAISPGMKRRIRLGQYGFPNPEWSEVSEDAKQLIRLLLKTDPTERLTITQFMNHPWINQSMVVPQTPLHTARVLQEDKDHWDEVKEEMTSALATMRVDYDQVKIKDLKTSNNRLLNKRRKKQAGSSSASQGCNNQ
The species entered for another assay is Homo sapiens. The assay can be described thus: Inhibition of Wnt/beta-Catenin signaling in human SW620 cells assessed as reduction in S100A4 mRNA expression at 10 uM incubated for 24 hrs by real-time PCR analysis. It counts as cell-based. The essentials:
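SW620 cells (RPMI 1640, 10% FBS) in 6-well plates, incubated 24 h, then treated with compound at several concentrations, three replicates each, for 24 h. Total RNA isolated with Trizol/phenol-chloroform; 2 µg reverse transcribed; Wnt target gene mRNA quantified by PCR.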

Each structure is given as a SMILES string. Calls of active or inactive are those of the source. No cut-off for these calls is given here.

`Cc1c(C(=O)Nc2ccc3ccccc3n2)cnn1-c1ccccc1Br`: the Activity with SW-620 is on record as 0.00722%. Further, the inhibition result (in assay [1]; in assay [2]; in the assay listed under Homo sapiens) was “Active” throughout.
